DAT uptake mod: changed hDAT dopamine uptake under cocaine IC80, either direction, primary screen, cocaine antagonist project, cell-based, LLC-PK1 hDAT, [14C]-dopamine uptake, MLSMR; LLC-PK1 hDAT cells, [14C]-dopamine uptake with cocaine IC80; actives deviate in either direction; B-score at 10 µM; 110,000 compounds, 1.3% hits; AID 449768, 2010;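 active means Z score or B-score, a plate-position-corrected score, falls beyond the plate's 99.7% confidence bounds, in either direction; inactive means both scores lie inside the 99.7% bounds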
WNV protease inh: inhibitors of WNV NS2B-NS3 protease, primary screen, biochemical, fluorogenic substrate. Genome polyprotein (West Nile virus), P06935. fluorogenic substrate Ex360/Em465; active compounds read low. z-score (test concentration not listed). 65,000 compounds, 0.18% hits; in the data active means z-score below about -3
Target sequence (P06935 1371-1501 limits assumed): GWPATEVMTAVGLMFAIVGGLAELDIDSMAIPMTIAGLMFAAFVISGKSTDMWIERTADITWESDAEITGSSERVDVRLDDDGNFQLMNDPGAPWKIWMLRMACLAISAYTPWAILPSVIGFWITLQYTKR
Target sequence (P06935 1502-1679 limits assumed): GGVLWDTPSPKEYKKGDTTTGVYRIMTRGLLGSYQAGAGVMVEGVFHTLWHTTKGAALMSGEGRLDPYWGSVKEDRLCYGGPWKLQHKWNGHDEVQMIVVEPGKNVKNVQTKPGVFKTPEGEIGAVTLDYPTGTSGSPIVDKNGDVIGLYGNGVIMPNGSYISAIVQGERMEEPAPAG
AP ELISA ortho: alternative complement pathway inhibitors, primary screen, biochemical, ELISA, human serum, orthogonally pooled compounds; inhibition, % at 5 µM; AID 1235, 2008; 62,000 compounds, 0.08% hits; LPS-coated ELISA, C3 deposition; tested in compound mixtures;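 active means inhibition above 30% in each of the two pooled mixtures holding the compound, so the lower value exceeds 30%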
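Assay system: Human serum alternative complement pathway, C3 deposition on LPS-coated wells | Incubation: 1 h serum-compound exposure at 37 °C | Doses: 5 µM per compound in ten-compound mixtures | Read-out: Percent inhibition | Technique: ELISA with HRP anti-human C3 antibody, TMB substrate, absorbance 450 nm | Replication: Two pool placements per compound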
D1 allo mod: D1 CRE-luciferase signal change, two-sided – cell-based, HEK293 D1, dopamine EC30, D1 allosteric modulator project, primary screen. B-score at 10 µM. 58,000 compounds, 5.9% hits. dopamine EC30 potentiation; actives deviate in either direction. D(1A) dopamine receptor (Homo sapiens), P21728;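 active means luminescence count or its row- and column-corrected plate score outside the 99.7% band of the plate's sample wells, on either side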
Target sequence (P21728 whole entry, looked up): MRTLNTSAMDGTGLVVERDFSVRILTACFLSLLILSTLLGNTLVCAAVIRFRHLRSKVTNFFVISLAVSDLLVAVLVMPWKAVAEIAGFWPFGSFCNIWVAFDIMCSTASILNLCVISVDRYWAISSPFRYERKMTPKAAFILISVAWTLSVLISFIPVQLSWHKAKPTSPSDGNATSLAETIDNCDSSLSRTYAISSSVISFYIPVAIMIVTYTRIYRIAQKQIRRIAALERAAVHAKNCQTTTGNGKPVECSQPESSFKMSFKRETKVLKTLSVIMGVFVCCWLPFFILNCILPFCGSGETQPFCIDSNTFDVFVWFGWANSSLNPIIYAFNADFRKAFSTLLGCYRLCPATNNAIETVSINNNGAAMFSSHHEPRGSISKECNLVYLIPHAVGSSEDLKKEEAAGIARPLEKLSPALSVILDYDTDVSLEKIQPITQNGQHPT
Large screens that a line does not name were inactive; ! = a repeat was not active. Many of the other results were omitted from the sample, so hits are more common in it than they were.

CN/C=C1\C(=O)C(C)(C)Oc2ccc3ccc(=O)oc3c21	none
CS(=O)(=O)c1ccc2nc(NC(=O)c3cccs3)sc2c1	D1 allo mod -5.7
COc1ccc(CC(=O)Nc2cccc(-c3nnc(-c4ccccc4)o3)c2)cc1OC	DAT uptake mod 2.73
CC#CCCCC(=O)Nc1ccc(C(=O)O)cc1	D1 allo mod -3.1
COc1ccc(NC(=O)CN2C(=O)C(C)Oc3ccccc32)c(OC)c1 (stereo unspecified)	DAT uptake mod 2.28
N#CC1(C#N)CC(C=O)=C(N)C1(C#N)CC(=O)c1ccc(F)cc1 (stereo unspecified)	DAT uptake mod -2.23 (no result: WNV protease inh, AP ELISA ortho, D1 allo mod)
c1ccc2c(c1)CCN2CCN1CCc2ccccc21	D1 allo mod -3.2
Cc1ccc2c(CC(=O)Nc3ccc(N4CCN(C)CC4)cc3C)coc2c1	D1 allo mod -4.7
CC(C)(C)NS(=O)(=O)c1cccc(S(=O)(=O)c2cccc(S(=O)(=O)NC(C)(C)C)c2)c1	none (no result: DAT uptake mod)
CCC1SC2=NC(C)=C(C(=O)OCCOC)C(/C=C/c3ccccc3OC)N2C1=O (stereo unspecified)	DAT uptake mod -7.6 (no result: WNV protease inh, AP ELISA ortho, D1 allo mod)
O=C(CSc1nnc(-c2cccnc2)n1Cc1ccco1)N1CCc2ccccc21	none (no result: D1 allo mod)
COc1cc(C2C3CN(C)CC=C3C(C#N)=C(N)C2(C#N)C#N)ccc1OC(C)C (stereo unspecified)	D1 allo mod -4.9
CCC(=O)N1CCc2cc(Br)cc(S(=O)(=O)CC(=O)OC)c21	WNV protease inh -4.8 (no result: D1 allo mod)
CCOC(=O)/C(C#N)=C1/SC(CC)C(=O)N1c1ccc(C)cc1 (stereo unspecified)	DAT uptake mod -2.8
CS(=O)(=O)N(CC(=O)N1CCN(c2ccccc2)CC1)c1ccc(Cl)c(C(F)(F)F)c1	none (no result: WNV protease inh, AP ELISA ortho, D1 allo mod)
COCCSc1ccccc1C(=O)N1CCOCC1	none (no result: WNV protease inh, AP ELISA ortho, D1 allo mod)
CN(C)C=Nc1ccc2nn(-c3ccccc3)nc2c1	D1 allo mod -2.52
Cc1[nH]n2c(=O)c3c(nc2c1-c1ccc(Cl)cc1)CCC3	DAT uptake mod -2.74 (no result: D1 allo mod)
CC(C)(C)n1nnnc1CN(Cc1ccco1)Cc1cc2cc3c(cc2[nH]c1=O)OCO3	DAT uptake mod 1.52
Cc1[nH]c2ccccc2c1Cc1nnc(SCc2ccccc2)o1	none (no result: WNV protease inh, AP ELISA ortho, D1 allo mod)
CN1CCN(C(=O)c2cc3nc(-c4ccc(F)cc4)cc(C(F)(F)F)n3n2)CC1	none
Cc1ccc2[nH]c(=O)c(CN(CCN3CCOCC3)C(=O)Nc3ccccc3F)cc2c1	none
COc1cccc2sc(Nc3nnc(-c4ccc(F)cc4)o3)nc12	none (no result: WNV protease inh, AP ELISA ortho, D1 allo mod)
CC/C=C/C(=O)N1CC2(CC(c3cccc(NC(=O)COc4ccc(Cl)cc4)c3)=NO2)C[C@H]1C(N)=O (stereo partly specified)	none (no result: WNV protease inh, AP ELISA ortho, D1 allo mod)
CCOC(=O)C1CCCN(C(=O)C2CCN(S(=O)(=O)CC)CC2)C1 (stereo unspecified)	none
CCCCc1n[nH]c2c1/C(=N/O)CC(c1ccccc1)C2 (stereo unspecified)	none
CCCCc1ccc(C2C(C#N)=C(N)SC(N)=C2C#N)s1	none
CCC1SC2=NC(C)=C(C(=O)OCC(C)C)C(/C=C/c3ccccc3OC)N2C1=O (stereo unspecified)	none (no result: WNV protease inh, AP ELISA ortho, D1 allo mod)
CC(=O)Nc1nnc(SCC(=O)NCCOc2ccccc2)s1	DAT uptake mod -8
COc1ccc(OC)c(-n2c(SCC(=O)N3CCc4ccccc43)nc3c(c2=O)SCC3)c1	DAT uptake mod 3.16
COc1cccc(CNC(=O)Nc2cccs2)c1	D1 allo mod -3.4
CCCCSc1ccc2nc(-c3ccc(C#N)cc3)cn2c1	DAT uptake mod 2.45 (no result: WNV protease inh, AP ELISA ortho, D1 allo mod)
CC1(c2nnc(-c3ccncc3)o2)CC(c2ccc([N+](=O)[O-])cc2)=NO1 (stereo unspecified)	none (no result: WNV protease inh, AP ELISA ortho, D1 allo mod)
COc1ccc2nc(-c3ccccc3)[nH]c2c1	D1 allo mod -5.3
Cn1nnc2cc(C(=O)NC3CCCCC3)ccc21	WNV protease inh -5.19
COc1ccc(Nc2nc(C)cc(C)c2C#N)cc1OC	none
CCOC(=O)C(NC(C)=O)(Nc1ccc(F)cc1)C(F)(F)F (stereo unspecified)	none
Cn1c(=O)[nH]c(=O)c2c1nc(N1CCN(c3cccc(Cl)c3)CC1)n2CCCc1ccccc1	none
C/C=C1\COC(C(=O)NCc2ccccc2)(C(F)(F)F)C=C1C=C(C)C (stereo unspecified)	none (no result: WNV protease inh, AP ELISA ortho, D1 allo mod)
CCCCCCCCN1[C@@H](CC(=O)OC)c2cc(C(F)(F)F)ccc2S1(=O)=O	none (no result: WNV protease inh, AP ELISA ortho, D1 allo mod)
CCC(NC(=O)Nc1nnc(C(F)(F)F)s1)(C(F)(F)F)C(F)(F)F	DAT uptake mod -3.3 (no result: AP ELISA ortho)
COc1nc(OCC#N)nc(N(C)C)n1	none (no result: WNV protease inh, AP ELISA ortho, D1 allo mod)
CC(c1ccccc1F)n1cc(C(=O)NCCc2ccco2)nn1 (stereo unspecified)	none
O=C(N/C(=C\c1ccc(Br)cc1)c1nc2ccccc2[nH]1)c1ccco1	none (no result: WNV protease inh, AP ELISA ortho, D1 allo mod)
Clc1ccc2noc(-c3ccccc3)c2c1	none (no result: WNV protease inh, AP ELISA ortho, D1 allo mod)
CN(CC1CCCO1)S(=O)(=O)c1ccc(C(=O)Nc2nc(-c3ccccn3)cs2)cc1 (stereo unspecified)	DAT uptake mod 2.73
O=C1NC(=S)S/C1=C1\Sc2ccccc2N1CCCS(=O)(=O)O	D1 allo mod -2.9
O=C(CSc1nnc(-c2csc3c2CCCC3)o1)Nc1ccccc1	D1 allo mod -2.3
C=CCN1C(c2ccc(OCC)cc2)=CS/C1=C(\C#N)c1nnc2n1CCCCC2	DAT uptake mod 3.8!
C(=N\c1nc2ccccc2n1Cc1ccccc1)/c1cccs1	none
Cc1ccc(CNc2nc3ccccc3s2)s1	D1 allo mod -2.4
N#Cc1ccc(C(=O)NCC(c2ccco2)N2CCCCC2)cc1 (stereo unspecified)	DAT uptake mod 2.05 (no result: WNV protease inh, AP ELISA ortho, D1 allo mod)
Nc1nc(NC(=O)c2cccc(S(=O)(=O)N3CCCCCC3)c2)nc(-c2ccccc2)n1	none (no result: D1 allo mod)
CC1C(=NO)C(C)C(c2ccc(N(C)C)cc2)NC1c1ccc(N(C)C)cc1 (stereo unspecified)	none (no result: DAT uptake mod, D1 allo mod)
CC(C)NC(=O)c1ccc2c(c1)nnn2C	none
CCOc1cc(/C=C(/C#N)C(=O)Nc2ccc(O)cc2)cc(Br)c1O	DAT uptake mod -3.4 (no result: WNV protease inh, AP ELISA ortho, D1 allo mod)
Cc1ccc(-c2cn3nc(C)c(C)nc3n2)cc1	D1 allo mod -8.46
CCOc1ccc(OCc2ccc(C(=O)NCc3ccncc3)o2)cc1	none
CC(C)(C)C(=O)Nc1cccc(-c2nnc(-c3cccc(NC(=O)C(C)(C)C)c3)o2)c1	none (no result: WNV protease inh, AP ELISA ortho, D1 allo mod)
CCOC(=O)Cc1csc(NC(=O)CSc2ncnc3c2cnn3-c2ccc(OC)cc2)n1	D1 allo mod -4.17
COCc1nnc(NC(=O)c2sc3ccccc3c2Cl)s1	none
CC1CN(Cc2cc(=O)[nH]c(C3CC3)n2)CC(C)O1 (stereo unspecified)	DAT uptake mod -6.76 (no result: WNV protease inh, AP ELISA ortho, D1 allo mod)
CC1(C)Cc2ccccc2-c2nnc(SCC(=O)Nc3ccc4c(c3)OCO4)n21	AP ELISA ortho 56.4 (no result: D1 allo mod)
COc1ccc(OC)c(NS(=O)(=O)c2cccs2)c1	WNV protease inh -5.98
COC(=O)C(Cc1ccc(OC(=O)c2ccccc2Cl)cc1)N1Cc2ccccc2C1=O (stereo unspecified)	none (no result: WNV protease inh, AP ELISA ortho, D1 allo mod)
O=c1[nH]c2cc3c(cc2cc1CN(Cc1nnnn1CC1CCCO1)C1CCCC1)OCO3 (stereo unspecified)	D1 allo mod -3.31 (no result: DAT uptake mod)
CCc1nc(NCCCN2CCOCC2)c2oc3ccccc3c2n1	none
CCCN1C2CCCC1CC(NC(=O)NC1CCCCC1)C2 (stereo unspecified)	none

Screening data as filed in PubChem BioAssay.
